Reference: ChEMBL document CHEMBL2203196, “Synthesis, antiproliferative and apoptotic activities of N-(6(4)-indazolyl)-benzenesulfonamide derivatives as potential anticancer agents” (Eur J Med Chem, 2012)
Active and inactive are the calls of the source. The calls are words filed in the database; no cut-off is given here.

What follows are compounds tested on P388 (assay: Induction of apoptosis in mouse P388 cells assessed as change in nuclear morphology at 0.97 to 957 uM after 3 days by DAPI staining-based fluorescence microscopy relative to control). Conditions: not given.
Format: functional
Outline: (§1)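 Cells plated at 5000–10000/well, left 6–8 h, then treated at MTT-derived IC₅₀ or IC₉₀; washed in cold PBS, fixed in 70% ethanol at 4 °C, stained with DAPI just before microscopy; percent apoptotic segmented nuclei scored against untreated controls; mean ± SD of 4–6 data.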

SMILES | Activity
CCOc1ccc(NS(=O)(=O)c2ccc(C)cc2)c2[nH]ncc12 | 56%
CCOc1ccc(NS(=O)(=O)c2ccc(OC)cc2)c2c(Cl)n[nH]c12 | 98%
COc1ccc(S(=O)(=O)Nc2cccc3[nH]nc(Cl)c23)cc1 | 74%
CCOc1ccc(NS(=O)(=O)c2ccc(C)cc2)c2c(Br)n[nH]c12 | 87.5%

Each compound was assayed on A549 (assay: Cytotoxicity against human A549 cells after 72 hrs by MTT assay). Conditions: A549, 72 h.
Format: functional, cell-based
Outline: (§2)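 Cells plated at 900–1800/well for exponential growth, centrifuged 275 g 2 min, left 6–8 h, then exposed 72 h to at least 5 concentrations (1:10 serial dilutions) in duplicate; MTT read-out; IC₅₀ from single concentration–response curves; mean ± SD of 3–9 experiments.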

SMILES | IC50
CCOc1ccc(NS(=O)(=O)c2ccc(C)cc2)c2[nH]ncc12 | 25.1 µM
CCOc1ccc(NS(=O)(=O)c2ccc(OC)cc2)c2c(Cl)n[nH]c12 | 5.83 µM
COc1ccc(S(=O)(=O)Nc2cccc3[nH]nc(Cl)c23)cc1 | 1.83 µM
CCOc1ccc(NS(=O)(=O)c2ccc(C)cc2)c2c(Br)n[nH]c12 | 17.5 µM

The compounds below were run on P388 (assay: Induction of apoptosis in mouse P388 cells assessed as change in nuclear morphology at IC50 after 3 days by DAPI staining-based fluorescence microscopy relative to control). Conditions: not given.
Format: functional
Outline: as §1

SMILES | Activity
CCOc1ccc(NS(=O)(=O)c2ccc(C)cc2)c2[nH]ncc12 | 19%
CCOc1ccc(NS(=O)(=O)c2ccc(OC)cc2)c2c(Cl)n[nH]c12 | 47.3%
COc1ccc(S(=O)(=O)Nc2cccc3[nH]nc(Cl)c23)cc1 | 11.5%
CCOc1ccc(NS(=O)(=O)c2ccc(C)cc2)c2c(Br)n[nH]c12 | 9.8%

Each compound was assayed on A2780 (assay: Cell cycle arrest in human A2780 cells assessed as accumulation at S phase at 6.8 to 102.3 uM after 72 hrs by propidium iodide staining-based FACS flow cytometry (reference value: 25.9 +/- 4.7 %)). Conditions: not given.
Format: functional

SMILES | Activity
CCOc1ccc(NS(=O)(=O)c2ccc(C)cc2)c2[nH]ncc12 | 8.2%
CCOc1ccc(NS(=O)(=O)c2ccc(OC)cc2)c2c(Cl)n[nH]c12 | 8.4%
COc1ccc(S(=O)(=O)Nc2cccc3[nH]nc(Cl)c23)cc1 | 7.8%
CCOc1ccc(NS(=O)(=O)c2ccc(C)cc2)c2c(Br)n[nH]c12 | 10.3%

What follows are compounds tested on A549 (assay: Induction of apoptosis in human A549 cells assessed as change in nuclear morphology at 0.97 to 957 uM after 3 days by DAPI staining-based fluorescence microscopy relative to control). Conditions: not given.
Format: functional
Outline: as §1

SMILES | Activity
CCOc1ccc(NS(=O)(=O)c2ccc(C)cc2)c2[nH]ncc12 | 24.9%
CCOc1ccc(NS(=O)(=O)c2ccc(OC)cc2)c2c(Cl)n[nH]c12 | 64.5%
COc1ccc(S(=O)(=O)Nc2cccc3[nH]nc(Cl)c23)cc1 | 70.8%
CCOc1ccc(NS(=O)(=O)c2ccc(C)cc2)c2c(Br)n[nH]c12 | 32.3%

Each compound was assayed on A2780 (assay: Cell cycle arrest in human A2780 cells assessed as accumulation at G2/M phase at IC50 after 72 hrs by propidium iodide staining-based FACS flow cytometry (reference value: 23.1 +/- 2.5 %)). Conditions: not given.
Format: functional

SMILES | Activity
CCOc1ccc(NS(=O)(=O)c2ccc(C)cc2)c2[nH]ncc12 | 33.7%
CCOc1ccc(NS(=O)(=O)c2ccc(OC)cc2)c2c(Cl)n[nH]c12 | 26.9%
COc1ccc(S(=O)(=O)Nc2cccc3[nH]nc(Cl)c23)cc1 | 25.9%
CCOc1ccc(NS(=O)(=O)c2ccc(C)cc2)c2c(Br)n[nH]c12 | 24.3%

The compounds below were run on A2780 (assay: Cell cycle arrest in human A2780 cells assessed as cells with > 4n chromosomes at 6.8 to 102.3 uM after 72 hrs by propidium iodide staining-based FACS flow cytometry). Conditions: not given.
Format: functional

SMILES | Activity
CCOc1ccc(NS(=O)(=O)c2ccc(C)cc2)c2[nH]ncc12 | 11.6%
CCOc1ccc(NS(=O)(=O)c2ccc(OC)cc2)c2c(Cl)n[nH]c12 | 11.3%
COc1ccc(S(=O)(=O)Nc2cccc3[nH]nc(Cl)c23)cc1 | 12.8%
CCOc1ccc(NS(=O)(=O)c2ccc(C)cc2)c2c(Br)n[nH]c12 | 8.1%

The compounds below were run on A2780 (assay: Cytotoxicity against human A2780 cells after 72 hrs by MTT assay). Conditions: A2780, 72 h.
Format: functional, cell-based
Outline: as §2

SMILES | IC50
CCOc1ccc(NS(=O)(=O)c2ccc(C)cc2)c2[nH]ncc12 | 8 µM
CCOc1ccc(NS(=O)(=O)c2ccc(OC)cc2)c2c(Cl)n[nH]c12 | 1.23 µM
COc1ccc(S(=O)(=O)Nc2cccc3[nH]nc(Cl)c23)cc1 | 0.86 µM
CCOc1ccc(NS(=O)(=O)c2ccc(C)cc2)c2c(Br)n[nH]c12 | 10.5 µM

What follows are compounds tested on A2780 (assay: Upregulation of p53 expression in human A2780 cells at IC50 after 24 hrs by Western blot analysis). Conditions: not given.
Format: functional, cell-based
Outline: (§3)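 A2780 cells treated at IC₅₀ and harvested at 24, 48, 72 h; lysed 30 min at 4 °C in 1% Triton X-100, 0.15 M NaCl, 10 mM Tris pH 7.4 with protease inhibitors; Bradford protein assay; 50 µg protein resolved on 12% SDS-PAGE, transferred to nitrocellulose, Ponceau S loading check, blocked overnight 2% BSA in TBST at 4 °C, probed for p53 or bax.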

SMILES | Activity
CCOc1ccc(NS(=O)(=O)c2ccc(C)cc2)c2[nH]ncc12 | Active
CCOc1ccc(NS(=O)(=O)c2ccc(OC)cc2)c2c(Cl)n[nH]c12 | Active
COc1ccc(S(=O)(=O)Nc2cccc3[nH]nc(Cl)c23)cc1 | Active
CCOc1ccc(NS(=O)(=O)c2ccc(C)cc2)c2c(Br)n[nH]c12 | Active

These compounds were tested on A2780 (assay: Induction of apoptosis in human A2780 cells assessed as change in nuclear morphology at > 200 uM after 3 days by DAPI staining-based fluorescence microscopy relative to control). Conditions: not given.
Format: functional
Outline: as §1

SMILES | Activity
CCOc1ccc(NS(=O)(=O)c2ccc(C)cc2)c2[nH]ncc12 | 27%

The compounds below were run on A2780 (assay: Upregulation of Bax expression in human A2780 cells at IC50 after 48 hrs by Western blot analysis). Conditions: not given.
Format: functional, cell-based
Outline: as §3

SMILES | Activity
CCOc1ccc(NS(=O)(=O)c2ccc(C)cc2)c2[nH]ncc12 | Active
CCOc1ccc(NS(=O)(=O)c2ccc(OC)cc2)c2c(Cl)n[nH]c12 | Active
COc1ccc(S(=O)(=O)Nc2cccc3[nH]nc(Cl)c23)cc1 | Active
CCOc1ccc(NS(=O)(=O)c2ccc(C)cc2)c2c(Br)n[nH]c12 | Active

These compounds were tested on A2780 (assay: Cell cycle arrest in human A2780 cells assessed as accumulation at G0/G1 phase at IC50 after 72 hrs by propidium iodide staining-based FACS flow cytometry (reference value: 51 +/- 6.2 %)). Conditions: not given.
Format: functional

SMILES | Activity
CCOc1ccc(NS(=O)(=O)c2ccc(C)cc2)c2[nH]ncc12 | 53.7%
CCOc1ccc(NS(=O)(=O)c2ccc(OC)cc2)c2c(Cl)n[nH]c12 | 62.7%
COc1ccc(S(=O)(=O)Nc2cccc3[nH]nc(Cl)c23)cc1 | 56.1%
CCOc1ccc(NS(=O)(=O)c2ccc(C)cc2)c2c(Br)n[nH]c12 | 61.5%

These compounds were tested on A2780 (assay: Cell cycle arrest in human A2780 cells assessed as accumulation at G2/M phase at 6.8 to 102.3 uM after 72 hrs by propidium iodide staining-based FACS flow cytometry (reference value: 23.1 +/- 2.5 %)). Conditions: not given.
Format: functional

SMILES | Activity
CCOc1ccc(NS(=O)(=O)c2ccc(C)cc2)c2[nH]ncc12 | 71.4%
CCOc1ccc(NS(=O)(=O)c2ccc(OC)cc2)c2c(Cl)n[nH]c12 | 69.6%
COc1ccc(S(=O)(=O)Nc2cccc3[nH]nc(Cl)c23)cc1 | 70.1%
CCOc1ccc(NS(=O)(=O)c2ccc(C)cc2)c2c(Br)n[nH]c12 | 71.5%

These compounds were tested on A2780 (assay: Cell cycle arrest in human A2780 cells assessed as accumulation at G0/G1 phase at 6.8 to 102.3 uM after 72 hrs by propidium iodide staining-based FACS flow cytometry (reference value: 51 +/- 6.2 %)). Conditions: not given.
Format: functional

SMILES | Activity
CCOc1ccc(NS(=O)(=O)c2ccc(C)cc2)c2[nH]ncc12 | 8.9%
CCOc1ccc(NS(=O)(=O)c2ccc(OC)cc2)c2c(Cl)n[nH]c12 | 10.8%
COc1ccc(S(=O)(=O)Nc2cccc3[nH]nc(Cl)c23)cc1 | 9.4%
CCOc1ccc(NS(=O)(=O)c2ccc(C)cc2)c2c(Br)n[nH]c12 | 10.2%

Each compound was assayed on A2780 (assay: Cell cycle arrest in human A2780 cells assessed as accumulation at S phase at IC50 after 72 hrs by propidium iodide staining-based FACS flow cytometry (reference value: 25.9 +/- 4.7 %)). Conditions: not given.
Format: functional

SMILES | Activity
CCOc1ccc(NS(=O)(=O)c2ccc(C)cc2)c2[nH]ncc12 | 12.6%
CCOc1ccc(NS(=O)(=O)c2ccc(OC)cc2)c2c(Cl)n[nH]c12 | 10.4%
COc1ccc(S(=O)(=O)Nc2cccc3[nH]nc(Cl)c23)cc1 | 18%
CCOc1ccc(NS(=O)(=O)c2ccc(C)cc2)c2c(Br)n[nH]c12 | 14.2%

The compounds below were run on A2780 (assay: Induction of apoptosis in human A2780 cells assessed as change in nuclear morphology at 0.97 to 957 uM after 3 days by DAPI staining-based fluorescence microscopy relative to control). Conditions: not given.
Format: functional
Outline: as §1

SMILES | Activity
CCOc1ccc(NS(=O)(=O)c2ccc(OC)cc2)c2c(Cl)n[nH]c12 | 36.8%
COc1ccc(S(=O)(=O)Nc2cccc3[nH]nc(Cl)c23)cc1 | 46.6%
CCOc1ccc(NS(=O)(=O)c2ccc(C)cc2)c2c(Br)n[nH]c12 | 34.3%

Each compound was assayed on A2780 (assay: Induction of apoptosis in human A2780 cells assessed as change in nuclear morphology at IC50 after 3 days by DAPI staining-based fluorescence microscopy relative to control). Conditions: not given.
Format: functional
Outline: as §1

SMILES | Activity
CCOc1ccc(NS(=O)(=O)c2ccc(C)cc2)c2[nH]ncc12 | 12.5%
CCOc1ccc(NS(=O)(=O)c2ccc(OC)cc2)c2c(Cl)n[nH]c12 | 23.3%
COc1ccc(S(=O)(=O)Nc2cccc3[nH]nc(Cl)c23)cc1 | 23.6%
CCOc1ccc(NS(=O)(=O)c2ccc(C)cc2)c2c(Br)n[nH]c12 | 12.8%

These compounds were tested on A549 (assay: Induction of apoptosis in human A549 cells assessed as change in nuclear morphology at IC50 after 3 days by DAPI staining-based fluorescence microscopy relative to control). Conditions: not given.
Format: functional
Outline: as §1

SMILES | Activity
CCOc1ccc(NS(=O)(=O)c2ccc(C)cc2)c2[nH]ncc12 | 18.8%
CCOc1ccc(NS(=O)(=O)c2ccc(OC)cc2)c2c(Cl)n[nH]c12 | 34.8%
COc1ccc(S(=O)(=O)Nc2cccc3[nH]nc(Cl)c23)cc1 | 34.3%
CCOc1ccc(NS(=O)(=O)c2ccc(C)cc2)c2c(Br)n[nH]c12 | 2.8%

These compounds were tested on P388 (assay: Cytotoxicity against mouse P388 cells after 72 hrs by MTT assay). Conditions: P388, 72 h.
Format: functional, cell-based
Outline: as §2

SMILES | IC50
CCOc1ccc(NS(=O)(=O)c2ccc(C)cc2)c2[nH]ncc12 | 5.7 µM
CCOc1ccc(NS(=O)(=O)c2ccc(OC)cc2)c2c(Cl)n[nH]c12 | 0.58 µM
COc1ccc(S(=O)(=O)Nc2cccc3[nH]nc(Cl)c23)cc1 | 0.5 µM
CCOc1ccc(NS(=O)(=O)c2ccc(C)cc2)c2c(Br)n[nH]c12 | 5.21 µM
